Assay outcomes from PubChem BioAssay.
A selection: hits, their analogues and other compounds. The true share with any hit is near 2.1%.
Hsp70 activator: Hsp70 transcriptional activators, primary screen, cell-based, HeLa, Hsp70 promoter luciferase, luminescence, 10 µM | activation, % at 10 µM | hit rate 0.04% among 200,000 | HeLa Hsp70 promoter luciferase reporter; scaled: vehicle 0, proteasome-inhibitor control 100% | AID 1203, 2008;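 active = activation above the mean across all tested compounds plus 3 SD, cutoff set per campaign, cut at about 5.5% in these data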;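 also: 100% = MG132 at 30 µM as the positive control and 0% = DMSO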
bCat nuc transl: modulators of beta-catenin nuclear translocation, primary screen, imaging, HeLa cells, immunofluorescence, high-content; hit rate 0.3% among 190,000; nuclear translocation activity, % at 5 µM; AID 1665, 2009;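 active = nuclear translocation activity above 50% at 5 µM, with a well cell count of 50 or more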;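 also: per-cell ratio of nuclear to cytoplasmic median beta-catenin stain intensity; plate controls were DMSO negative control for no effect and GSK-3 inhibitor IX positive control for full effect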
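Test system: HeLa cells, endogenous beta-catenin; Compound: single 5 µM dose plus 0.02–20 µM confirmation series; Times: compound exposure 24 h at 37°C; Signal: fluorescence imaging of beta-catenin antibody stain plus DAPI; Read-out: % activation, nuclear-to-cytoplasmic median beta-catenin signal ratio per cell.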
MT stabilize HCS: microtubule stabilizers in HeLa cells, primary screen, imaging, high-content imaging; HeLa tubulin immunostaining HCS, 24 h; share of cells brighter than vehicle mean+2SD; % tubulin-high responders, % at 10 µM; hit rate 0.83% among 200,000; AID 2205, 2009;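 active = plate Z-score above 3 for both tubulin-high and condensed-nucleus cell shares, with cell loss under 80%, at 10 µM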;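 also: anti alpha tubulin signal scored within the nucleus-defined area of each cell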
Dynein cargo inh: inhibitors of GR-EGFP nuclear translocation, primary screen, dynein cargo transport inhibitor project, imaging, high-content, 3617.4 mouse cells | test concentration mostly 20 µM; stimulated with dexamethasone, 1 µM; active compounds read low | z-score, hits read low | hit rate 0.47% among 220,000 | AID 1381, 2008;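 active = plate z-score of nuclear minus cytoplasmic receptor signal below a set negative limit, without overly bright fluorescence or cell loss, cut at about -3.5 in these data, passing the limit was not always enough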;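 also: z-score of nuclear minus cytoplasmic ring GR-EGFP intensity difference per well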
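Buffer or medium: tetracycline-free induction medium containing charcoal-stripped FBS / Reagent: dexamethasone agonist, 1.0 µM final, for 30 min / Technique: automated 10x imaging of fixed Hoechst-stained cells / Times: induction 48 h, compound 1 h, agonist 30 min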
Autophagy mod: autophagy modulators in MEF cells, primary screen, imaging, high-content, MEF GFP-LC3; MEF GFP-LC3 puncta imaging; test concentration mostly 10 µM; calls only at 10 µM (by protocol); hit rate 0.98% among 190,000; AID 463193, 2010;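 active = percentage of spot-positive cells more than 3 SD above its plate mean, without a fluorescence outlier flag or 80% toxicity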;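 also: spot-positive cell cutoff set from DMSO-treated cells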
* hit, by the source's call.

`Cc1cc(C(=O)CN2C(=O)CN(C)C2=O)c(C)n1-c1cccc(S(=O)(=O)N2CCOCC2)c1` gave Hsp70 activator 0, bCat nuc transl 2, MT stabilize HCS 3, Dynein cargo inh -0.59 and Autophagy mod inactive.
`CCc1nnc(NC(=O)CSc2nc3cc4c(cc3cc2CC)OCCO4)s1` gave Hsp70 activator 0, bCat nuc transl -2, MT stabilize HCS 9, Dynein cargo inh 2.2 and Autophagy mod active.
For Cc1ccccc1CSc1nc2[nH]ncc2c(=O)[nH]1 the results were Hsp70 activator 0, bCat nuc transl -4, MT stabilize HCS 3, Dynein cargo inh -1.7 and Autophagy mod inactive.
CCCc1cc(C(=O)OC)c2ccccc2n1 was read as Hsp70 activator 0, MT stabilize HCS 2, Dynein cargo inh 1.1 and Autophagy mod inactive.
Screening O=c1c2ccccc2nc(/C=C/c2ccc([N+](=O)[O-])cc2)n1CCCO returned Hsp70 activator 0, bCat nuc transl -3, MT stabilize HCS 3, Dynein cargo inh -0.31 and Autophagy mod inactive.
O=C(COc1ccccc1-c1ccccc1)N/N=C/c1ccncc1 was read as Hsp70 activator 0, bCat nuc transl 1, MT stabilize HCS 3, Dynein cargo inh -0.013 and Autophagy mod inactive.
Screening COc1cc(CNc2ccc(N3CCCC3)cc2)cc(Cl)c1OC returned Hsp70 activator 0, bCat nuc transl 3, MT stabilize HCS 16*, Dynein cargo inh 1.2 and Autophagy mod inactive.
For O=[N+]([O-])c1ccc(N/N=C/c2ccc(O)c(O)c2O)c(S(=O)(=O)N2CCOCC2)c1 the results were Hsp70 activator 0, bCat nuc transl 2, MT stabilize HCS 4, Dynein cargo inh -1.5 and Autophagy mod inactive.
Screening Cc1ccc(/C(O)=C2\C(=O)C(=O)N(Cc3cccnc3)C2c2ccccc2[N+](=O)[O-])cc1 (stereo not drawn) returned Hsp70 activator 0, bCat nuc transl 4, MT stabilize HCS 4, Dynein cargo inh -1.5 and Autophagy mod inactive.
For CCC(CC)NC(=O)CON=C1c2ccccc2-c2ccccc21 the results were Hsp70 activator 0, bCat nuc transl 2, MT stabilize HCS 3, Dynein cargo inh 0.086 and Autophagy mod inactive.
Screening CCCCN(CC)S(=O)(=O)c1ccc(C(=O)N(CCCN(C)C)c2nc3cc(C)cc(C)c3s2)cc1 returned Hsp70 activator 0, bCat nuc transl -5, MT stabilize HCS 33, Dynein cargo inh 2.9 and Autophagy mod active.
Cc1cccc(C(=O)Nc2nnc(COc3ccccc3)s2)c1 was read as Hsp70 activator 0, bCat nuc transl 1, MT stabilize HCS 2, Dynein cargo inh 1.7 and Autophagy mod active.
For O=C1C(c2ccnc3ccccc23)=C(O)c2ccccc21 the results were Hsp70 activator 0, bCat nuc transl -1, MT stabilize HCS 4, Dynein cargo inh 0.4 and Autophagy mod active.
`Cc1ccc(C(=O)N2CCN(c3ccccc3)CC2)cc1C` gave Hsp70 activator 0, bCat nuc transl 2, MT stabilize HCS 4, Dynein cargo inh -0.71 and Autophagy mod inactive.
For CCN(CC)c1ccc(/C=N/NC(=O)c2ccco2)cc1 the results were Hsp70 activator 0, MT stabilize HCS 20*, Dynein cargo inh 0.91 and Autophagy mod inactive.
`CCOc1cc(CNc2ccc3c(c2)OCCO3)cc(Br)c1OCC` gave Hsp70 activator 0, bCat nuc transl 120*, MT stabilize HCS 13, Dynein cargo inh 0.7 and Autophagy mod inactive.
For COc1ccccc1NC(=O)C1=C(C)Nc2nc(-c3cccs3)nn2C1c1cccc(O)c1 (stereo not drawn) the results were Hsp70 activator 0, bCat nuc transl -4, MT stabilize HCS 4, Dynein cargo inh 2.1 and Autophagy mod active.
Screening CCOC(=O)C(C)Sc1nc(-c2cccs2)ccc1C#N (stereo not drawn) returned Hsp70 activator 0, bCat nuc transl 1, MT stabilize HCS 44*, Dynein cargo inh -0.71 and Autophagy mod inactive.
For COc1ccc(NC(=O)c2nc[nH]c2C(=O)N[C@@H](C)c2ccccc2)cc1 the results were bCat nuc transl 0 and Dynein cargo inh -0.27.
For CSc1cccc(NC(=O)Cc2ccccc2[N+](=O)[O-])c1 the results were Hsp70 activator 0, bCat nuc transl 6, MT stabilize HCS 2, Dynein cargo inh 0.064 and Autophagy mod inactive.
For C/C(CC(=O)NCc1ccco1)=N\NC(=O)COc1ccc(Cl)cc1Cl the results were Hsp70 activator 0, bCat nuc transl 59*, MT stabilize HCS 5, Dynein cargo inh 0.3 and Autophagy mod inactive.
For O=C1c2cccc3cccc(c23)C(=O)N1CCCN1CCN(c2ccc(F)cc2)CC1 the results were Hsp70 activator 1, bCat nuc transl 0, MT stabilize HCS 4, Dynein cargo inh 1.4 and Autophagy mod inactive.
Screening NC(=O)[C@H]1CC2(CC(c3cccc(NC(=O)COc4ccc(Cl)cc4)c3)=NO2)CN1C(=O)Cc1ccc([N+](=O)[O-])cc1 (stereo partly drawn) returned bCat nuc transl 2 and Dynein cargo inh 0.33.
O=C(CSc1nc2ccccc2s1)N/N=C/c1cc([N+](=O)[O-])ccc1O was read as bCat nuc transl 0 and Dynein cargo inh 2.9.
For CS(=O)(=O)Nc1cccc(C2=NN(S(C)(=O)=O)C(c3ccc4c(c3)OCO4)C2)c1 (stereo not drawn) the results were Hsp70 activator 0, bCat nuc transl 0, MT stabilize HCS 17*, Dynein cargo inh -0.73 and Autophagy mod inactive.
CCCCN(CCCNC(=O)CN1C(=O)COc2ccccc21)c1ccccc1 was read as Hsp70 activator 0, bCat nuc transl 0, MT stabilize HCS 2, Dynein cargo inh 0.6 and Autophagy mod active.
Screening CCOC(=O)C1CCCN(S(=O)(=O)c2ccc(OC)c3ccccc23)C1 (stereo not drawn) returned Hsp70 activator 0, MT stabilize HCS 11*, Dynein cargo inh -1.3 and Autophagy mod inactive.
For CC(C)C(=O)N1CCN(c2ccc(NC(=O)c3ccc([N+](=O)[O-])o3)cc2)CC1 the results were Hsp70 activator 1, bCat nuc transl 7, MT stabilize HCS 11, Dynein cargo inh -3.1 and Autophagy mod active.
Screening NNC(=O)c1ccc(CN2CCCCC2)o1 returned Hsp70 activator 0, bCat nuc transl -1, MT stabilize HCS 4, Dynein cargo inh 1.8 and Autophagy mod inactive.
C/C(CCS(=O)(=O)c1ccccc1)=N/O was read as Hsp70 activator 0, bCat nuc transl -2, MT stabilize HCS 3, Dynein cargo inh -0.23 and Autophagy mod inactive.
`Cc1ccc(S(=O)(=O)Oc2ccccc2/C=N/N=C(N)N)cc1` gave Hsp70 activator 0, bCat nuc transl 0, MT stabilize HCS 2, Dynein cargo inh -0.14 and Autophagy mod inactive.
